TRPC6 inhibitor: blocks the mouse TRPC6 cation channel. Q61143. B-score at 10 µM. hit rate 1.1% among 310,000. HEK293-TRPC6, membrane potential dye, ACh-evoked depolarization; active compounds read low;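 active means B-score under library mean minus 3 SD, initial fluorescence not abnormally high, positive integrated signal ratio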;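 further: B-score derived from integrated fluorescence ratio over the kinetic read; more negative B-score means stronger inhibition of depolarization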
Target sequence (Q61143 whole entry, looked up): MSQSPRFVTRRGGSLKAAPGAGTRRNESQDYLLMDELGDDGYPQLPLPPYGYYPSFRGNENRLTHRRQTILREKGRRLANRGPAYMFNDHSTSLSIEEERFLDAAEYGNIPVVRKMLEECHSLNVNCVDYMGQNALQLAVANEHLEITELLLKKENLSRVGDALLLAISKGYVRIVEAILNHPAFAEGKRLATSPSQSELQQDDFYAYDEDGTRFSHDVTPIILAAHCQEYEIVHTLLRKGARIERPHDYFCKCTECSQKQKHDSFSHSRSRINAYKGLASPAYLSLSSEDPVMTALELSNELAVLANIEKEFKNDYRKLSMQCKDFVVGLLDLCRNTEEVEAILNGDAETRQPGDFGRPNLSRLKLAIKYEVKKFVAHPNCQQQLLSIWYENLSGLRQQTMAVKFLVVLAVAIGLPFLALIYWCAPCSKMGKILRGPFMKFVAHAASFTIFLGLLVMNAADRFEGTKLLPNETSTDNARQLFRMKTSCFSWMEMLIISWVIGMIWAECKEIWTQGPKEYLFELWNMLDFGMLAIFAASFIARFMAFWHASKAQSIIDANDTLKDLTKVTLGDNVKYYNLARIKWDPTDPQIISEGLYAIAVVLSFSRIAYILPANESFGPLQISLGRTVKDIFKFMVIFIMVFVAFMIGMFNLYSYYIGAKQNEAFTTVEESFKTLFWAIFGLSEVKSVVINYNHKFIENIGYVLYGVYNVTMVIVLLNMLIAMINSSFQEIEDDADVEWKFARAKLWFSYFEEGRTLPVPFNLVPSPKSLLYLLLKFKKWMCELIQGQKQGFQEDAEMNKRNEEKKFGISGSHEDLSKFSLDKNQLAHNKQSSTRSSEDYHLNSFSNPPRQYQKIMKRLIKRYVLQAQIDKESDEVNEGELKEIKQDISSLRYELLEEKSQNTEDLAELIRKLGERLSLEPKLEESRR
TRPC4 block: TRPC4 (mouse) channel inhibition; AID 2247; hit rate 0.39% among 300,000; B-score at 10 µM; Q9QUQ5; HEK293 TRPC4beta/mu-opioid, DAMGO-evoked Fluo4 calcium flux; active compounds read low;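 active means B-score over 3 SD under the library average, no early fluorescence shift, positive overall ratio signal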
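System: stable TRPC4beta/mu-opioid receptor HEK293 cells; Dosing: single-point compound dosing; Measured by: Fluo4 Ca2+ flux fluorescence; Read-out basis: per-well B score of integrated baseline-normalized Fluo4 ratio.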
TRPC4 act: activators of mouse TRPC4 channel | B-score at 10 µM | Q9QUQ5 | hit rate 0.49% among 310,000 | HEK293 TRPC4beta/mu-opioid, Fluo4 calcium fluorescence; active compounds read high;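 active means B-score above 5 SD of library B-scores, and initial fluorescence ratio not above library mean plus 5 SD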;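 further: positive B-score marks a calcium rise read as TRPC4 activation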
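Assay system: HEK293 stable line with TRPC4beta plus mu-opioid receptor. Times: dye 45 min RT, read 110 s. Measured by: kinetic Fluo4 calcium fluorescence. Measure: B score of integrated ratio. Controls: assay buffer as low control, maximal DAMGO as high control.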
TRPC6 activator: activates the mouse TRPC6 cation channel; HEK293-TRPC6 membrane potential dye fluorescence; active compounds read high; Q61143; AID 2550; B-score at 10 µM; hit rate 0.13% among 310,000;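 active means B-score of the integrated fluorescence ratio above library mean plus 3 SD, and starting fluorescence ratio within library mean plus 5 SD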;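 further: higher score means more depolarization so channel activation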
TRPC4 PAM: allosteric potentiators of mouse TRPC4 channel; Q9QUQ5; HEK293 TRPC4beta/mu-opioid, DAMGO EC20, Fluo-4 Ca2+ flux; active compounds read high; B-score at 10 µM; hit rate 0.42% among 310,000;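 active means B-score of calcium response area above 5 SD of library B-scores, with initial fluorescence ratio within 5 SD of library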;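 further: B-score of integrated fluorescence ratio over time as area under calcium response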
TRPC4 sel inh 2: second selectivity test of TRPC6 inhibitors: effect on mouse TRPC4 | shares compounds with TRPC6 inhibitor | HEK293 TRPC4/MOR, membrane potential dye fluorescence; channel activated by saturating DAMGO dose | inhibition, % at 10 µM | hit rate 42% among 920 | AID 2776;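 active means compounds whose fluorescence signal differed from control wells by over 3 SD, either direction, in both duplicate plates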
TRPC4 spec: selectivity of TRPC6 inhibitors: effect on mouse TRPC4; AID 2777; shares compounds with TRPC6 inhibitor; HEK293 TRPC4/mu-opioid, membrane potential fluorescence; activity change, negative = inhibition, % at 10 µM; hit rate 61% among 920;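 active means rise or fall in signal beyond 3 SD of buffer-only wells in both replicate plates, either sign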;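 further: integrated kinetic ratio of fluorescence range over baseline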
HEK293 MPD ctr 2-1: parental HEK293 nonspecific activity of TRPC6 inhibitors, second screen | shares compounds with TRPC6 inhibitor | parental HEK293 membrane potential dye fluorescence; maximal acetylcholine challenge after compound addition | signal change vs control, % at 10 µM | hit rate 31% among 920 | AID 2779;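 active means membrane potential signal moving either way by over 3 SD of the maximum-effect control, in both duplicate plates, meaning non-specific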
HEK293 MPD ctr-1: checks TRPC6 inhibitor effects in parental HEK293 cells | hit rate 60% among 920 | membrane potential signal change, % at 10 µM | parental HEK293 membrane potential dye fluorescence | shares compounds with TRPC6 inhibitor;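 active means membrane potential signal shifting up or down by more than 3 SD of buffer-only wells, on both duplicate plates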
HEK293 MPD ctr-2: parental HEK293 nonspecific activity of TRPC6 modulators; shares compounds with TRPC6 inhibitor; membrane potential dye fluorescence; membrane potential signal change, % at 10 µM; hit rate 51% among 2,400; AID 488924;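 active means membrane potential signal moves up or down beyond 5 SD from buffer-only wells, on both duplicate plates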
HEK293 MPD ctr 2-2: second check of TRPC6 modulator effects in parental HEK293 cells. AID 488926. hit rate 14% among 2,400. membrane potential dye fluorescence; after compound, maximal acetylcholine stimulation. inhibition, % at 10 µM. shares compounds with TRPC6 inhibitor;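 active means membrane potential signal drops by more than 5 SD from the mean control signal, in both duplicate plates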;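 further: plate controls were acetylcholine ECmax control wells for no effect and buffer only wells for full effect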
TRPC4 ctr mod: tests whether TRPC6 modulators also affect mouse TRPC4; shares compounds with TRPC6 inhibitor; HEK293 TRPC4/mu-opioid, membrane potential fluorescence; percent change from control (negative = decrease, positive = increase), % at 10 µM; hit rate 69% among 2,400; AID 488927;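 active means membrane potential signal moved up or down beyond 5 SD of buffer control wells, in both duplicate plates, actives on both sides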;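 further: plate controls were assay buffer wells for no effect and DAMGO maximal-effect wells for full effect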
TRPC4 ctr inh 2: second check of whether TRPC6 modulators also affect mouse TRPC4 | HEK293 TRPC4/mu-opioid, membrane potential dye fluorescence; stimulated with maximal-effect DAMGO | hit rate 55% among 2,400 | inhibition, % at 10 µM | shares compounds with TRPC6 inhibitor;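 active means drop in membrane potential signal beyond 5 SD of the control wells in both duplicate plates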;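 further: TRPC4 counter screen for TRPC6 hits run under conditions tuned for TRPC6 not TRPC4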
TRPC6 block conf: confirmation of mouse TRPC6 inhibitors. shares compounds with TRPC6 inhibitor. HEK293-TRPC6, membrane potential dye, ACh-evoked depolarization. inhibition, % at 10 µM. hit rate 43% among 3,300;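 active means fluorescence ratio falls more than 5 SD below the full-stimulation control mean, in both duplicate runs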;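 further: integrated fluorescence ratio of peak minus minimum over baseline after agonist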
TRPC6 act conf: confirmation of mouse TRPC6 activators; shares compounds with TRPC6 inhibitor; HEK293-TRPC6 membrane potential dye fluorescence, FDSS; activation, % at 10 µM; hit rate 11% among 2,800;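 active means ratio signal rise beyond 5 SD above unstimulated control wells' mean, seen in both duplicate runs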;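 further: plate controls were buffer EC0 wells for no effect and acetylcholine ECmax response for full effect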
* hit, by the source's call; i = inactive; . = not tested or not shown. An excerpt weighted towards active compounds, which were near 2.3% of everything screened.

SMILES	TRPC6 inhibitor	TRPC4 block	TRPC4 act	TRPC6 activator	TRPC4 PAM	HEK293 MPD ctr-2	HEK293 MPD ctr 2-2	TRPC4 ctr mod	TRPC4 ctr inh 2	TRPC6 block conf	TRPC6 act conf	others
Cc1nn(-c2ccccc2)c(C)c1NC(=O)COC(=O)c1cccc(OC(F)F)c1	i	i	i	i	i	.	.	.	.	.	.
O=C(N/N=C/c1ccc2c(c1)OCO2)C1COc2ccccc2O1 (centres undefined)	i	i	i	i	i	.	.	.	.	.	.
CN1CCc2c(sc(NC(=O)c3ccc(S(=O)(=O)N4CCCCCC4)cc3)c2C(N)=O)C1	-6.5*	i	i	i	i	i	i	-69%*	i	i	i
COc1ccc(CNC(=O)CNS(=O)(=O)c2ccc(Cl)cc2)cc1	i	i	i	i	i	.	.	.	.	.	.
O=C(CCNC(=O)c1ccccc1Cl)Nc1ccccc1N1CCCC1	i	i	i	i	i	.	.	.	.	.	.
Cc1cc(C)n(-c2nc(NCc3cccnc3)c3c4c(sc3n2)COC(C)(C)C4)n1	-7.4*	i	i	i	i	.	.	.	.	i	i	TRPC4 sel inh 2=i;TRPC4 spec=i;HEK293 MPD ctr 2-1=i;HEK293 MPD ctr-1=i
COc1cc(/C=C/C(=O)OCC(=O)NC(=O)NC(C)C)cc(S(=O)(=O)N2CCc3ccccc32)c1OC	i	i	i	i	i	.	.	.	.	.	.
Cc1cc(-c2ccc(C)c(S(=O)(=O)NCC3CCN(Cc4cccc(F)c4)CC3)c2)on1	i	i	i	i	i	.	.	.	.	.	.
COc1cccc2c(C)cc(N3CCCCCC3)nc12	-9.4*	i	i	i	i	-262%*	i	-47%*	86%*	46%*	i
N#Cc1c(NCCN)nc(-c2ccccc2)c2c1CCCC2	-6.2*	i	i	i	i	i	i	i	85%*	67%*	i
Cc1ccc(-n2nnnc2SCC(=O)Nc2ccc(N3CCN(C)CC3)cc2)c(C)c1	i	i	i	i	i	.	.	.	.	.	.
COc1ccc(C(C(=O)NCCC(C)C)N(CCN2CCOCC2)C(=O)Cn2nnc3ccccc32)c(OC)c1 (centres undefined)	i	i	i	28*	i	484%*	i	86%*	i	i	298%*
Cn1nnnc1SCCNCc1ccccc1OCc1ccccc1Cl	-5.5*	i	i	i	i	122%*	i	24%*	81%*	44%*	.
COc1cc(OC)c2cc(C(=O)N/N=C/c3ccccc3O)[nH]c2c1	i	i	i	i	i	.	.	.	.	.	.
Cc1cc(C)c(S(N)(=O)=O)c(C)c1N(C)S(=O)(=O)c1ccc(Cl)cc1	i	i	i	i	i	.	.	.	.	.	.
CCC1CCCCN1Cc1nc2c(c(=O)n(C)c(=O)n2C)n1CCCc1ccccc1 (centres undefined)	i	i	i	i	i	.	.	.	.	.	.
CN(C)/C=C(/C(=O)c1ccc(Cl)cc1)S(=O)(=O)c1ccc(Cl)cc1	i	i	i	i	i	.	.	.	.	.	.
COc1ccc(OC)c(/C=N/NC(=O)CC2C(=O)NN=C2C)c1 (centres undefined)	i	i	i	i	i	.	.	.	.	.	.
CCN(CC)CCCN(C(=O)c1ccco1)c1nc(-c2ccc(Cl)cc2)cs1	-7.5*	i	i	i	i	.	.	.	.	60%*	i	TRPC4 sel inh 2=26%*;TRPC4 spec=-13%*;HEK293 MPD ctr 2-1=i;HEK293 MPD ctr-1=-154%*
CCCCOc1ccc(C(=O)OCC(=O)N2CCOCC2)cc1	i	i	i	i	i	.	.	.	.	.	.
CC1CCCCN1CC(=O)Nc1ccc(N2CCCCCC2)cc1 (centres undefined)	-5.4*	i	i	i	i	i	i	-12%*	32%*	40%*	i
COc1ccc2nc(C)c(C(N)=O)cc2c1	i	i	i	i	i	.	.	.	.	.	.
CC(=O)Nc1ccc(N(C(=O)c2ccco2)C(C(=O)NC2CCCCC2)c2ccccc2)cc1 (centres undefined)	i	i	i	i	i	.	.	.	.	.	.
Cc1cc(N2CCCCC2)nc2ccc(NC(=O)c3ccc(Br)o3)cc12	-8.8*	i	i	i	i	.	.	.	.	51%*	i	TRPC4 sel inh 2=72%*;TRPC4 spec=-31%*;HEK293 MPD ctr 2-1=i;HEK293 MPD ctr-1=-332%*
CC(C)(C)NCc1ccccc1OCc1cccs1	-9.8*	-7*	i	i	i	.	.	.	.	89%*	.	TRPC4 sel inh 2=31%*;TRPC4 spec=38%*;HEK293 MPD ctr 2-1=-20%*;HEK293 MPD ctr-1=21%*
CSc1ccc(/C=N/N2CCN(Cc3ccccc3)CC2)cc1	i	i	i	i	i	.	.	.	.	.	.
O=C(Nc1cccc(S(=O)(=O)N2CCCCC2)c1)c1c2c(nc3ccccc13)CCN(Cc1ccccc1)C2	-5.3*	i	i	i	i	i	i	i	i	i	i
Cc1ccc(O)c([C@H](CCN(C(C)C)C(C)C)c2ccccc2)c1	-6.2*	i	i	i	i	174%*	96%*	33%*	41%*	87%*	.
CCOc1ccc(C(CC(=O)O)NS(=O)(=O)c2ccc(C)cc2)cc1OC (centres undefined)	i	i	i	i	i	.	.	.	.	.	.
O=c1c2ccccc2oc2ccc(NCCCn3ccnc3)cc12	i	i	i	i	i	.	.	.	.	.	.

Compound activity as filed in PubChem BioAssay.
